Assay results reported in ChEMBL document CHEMBL1154872, “Design, synthesis, and biological evaluation of novel pyrimidine derivatives as CDK2 inhibitors” (Eur J Med Chem, 2010).

Legend:
A-431 = assay: Growth inhibition of human A431 cells after 2 days by sulforhodamine B assay; type: functional; details: A-431, 48 h
Outline: (§1)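 Cells kept in RPMI 1640 with 10% FBS at 37 °C, 5% CO2; 1000 cells/well plated, compounds added next day at various concentrations, 2 days exposure. Fixed with 4% formalin 30 min, stained 0.1% SRB 30 min, acetic acid washes, dye eluted in 0.1 M Tris-HCl pH 8.0, A520 read. Triplicate, averaged; time-zero absorbance = 0%, untreated 2-day growth = 100%.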

[1] = target: Cyclin-dependent kinase 2/cyclin A (Homo sapiens, UniProt P24941); assay: Inhibition of human recombinant CDK2/cyclin A expressed in baculovirus-infected insect Sf21 cells after 10 mins
[2] = target: Epidermal growth factor receptor (Homo sapiens, UniProt P00533); assay: Inhibition of EGFR
HCT-116 = assay: Growth inhibition of human HCT116 cells after 2 days by sulforhodamine B assay; type: functional; details: HCT-116, 48 h; outline: as §1

Sequence of Epidermal growth factor receptor (P00533 whole entry): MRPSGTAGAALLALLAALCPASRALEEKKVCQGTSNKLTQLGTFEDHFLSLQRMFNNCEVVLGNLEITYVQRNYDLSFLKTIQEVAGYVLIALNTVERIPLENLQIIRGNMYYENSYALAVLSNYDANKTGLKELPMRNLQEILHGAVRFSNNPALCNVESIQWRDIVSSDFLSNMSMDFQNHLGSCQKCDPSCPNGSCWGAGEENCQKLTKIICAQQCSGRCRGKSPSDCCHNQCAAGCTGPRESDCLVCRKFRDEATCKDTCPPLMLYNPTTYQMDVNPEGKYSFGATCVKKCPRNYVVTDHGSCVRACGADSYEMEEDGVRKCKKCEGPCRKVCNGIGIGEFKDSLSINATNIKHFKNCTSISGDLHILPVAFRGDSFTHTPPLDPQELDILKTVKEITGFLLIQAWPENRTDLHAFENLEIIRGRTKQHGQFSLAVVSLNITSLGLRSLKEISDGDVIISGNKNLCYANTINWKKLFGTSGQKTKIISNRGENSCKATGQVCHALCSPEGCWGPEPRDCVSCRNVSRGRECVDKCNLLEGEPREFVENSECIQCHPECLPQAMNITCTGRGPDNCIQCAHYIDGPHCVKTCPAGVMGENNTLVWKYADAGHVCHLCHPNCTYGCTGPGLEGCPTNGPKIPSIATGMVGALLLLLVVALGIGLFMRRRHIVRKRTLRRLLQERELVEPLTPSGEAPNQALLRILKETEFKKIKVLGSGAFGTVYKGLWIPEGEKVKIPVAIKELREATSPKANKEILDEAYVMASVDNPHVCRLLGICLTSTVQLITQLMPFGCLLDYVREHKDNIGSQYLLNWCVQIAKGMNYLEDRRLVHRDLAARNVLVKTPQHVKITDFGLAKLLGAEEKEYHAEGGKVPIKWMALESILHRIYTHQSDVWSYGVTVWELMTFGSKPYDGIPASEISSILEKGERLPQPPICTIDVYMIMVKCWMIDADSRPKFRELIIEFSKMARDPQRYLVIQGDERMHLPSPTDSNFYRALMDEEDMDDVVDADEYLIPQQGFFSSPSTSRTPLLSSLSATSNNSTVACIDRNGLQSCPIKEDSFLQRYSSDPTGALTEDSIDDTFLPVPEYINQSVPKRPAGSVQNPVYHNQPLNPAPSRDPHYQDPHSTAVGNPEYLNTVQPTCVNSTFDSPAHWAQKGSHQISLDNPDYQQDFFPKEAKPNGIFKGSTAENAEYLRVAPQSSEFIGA

GI50 (A-431) | IC50 [1] | IC50 [2] | GI50 (HCT-116) | SMILES
69.2 µM | 57.5 µM | 88.3 µM | 77.5 µM | CC1=C(C(=O)Nc2cccc([N+](=O)[O-])c2)C(c2ccc(O)cc2O)NC(Nc2ccc(S(=O)(=O)Nc3ncccn3)cc2)=N1 (centres undefined)
3.94 µM | 11.5 µM | 79.8 µM | 8.99 µM | CC1=C(C(=O)Nc2cccc([N+](=O)[O-])c2)C(c2ccc(O)cc2O)NC(Nc2ccc(S(=O)(=O)Nc3nc(C)cc(C)n3)cc2)=N1 (centres undefined)
2.94 µM | 0.9 µM | > 100 µM | 16.6 µM | CC1=C(C(=O)Nc2cccc([N+](=O)[O-])c2)C(c2ccc(O)cc2O)NC(Nc2ccc(S(=O)(=O)Nc3cc(C)on3)cc2)=N1 (centres undefined)
2.78 µM | 0.3 µM | 80.6 µM | 4.5 µM | CC1=C(C(=O)Nc2cccc([N+](=O)[O-])c2)C(c2ccc(O)cc2O)NC(NN2C(=O)/C(=C\c3cccs3)SC2=S)=N1 (centres undefined)
24.3 µM | 28.2 µM | > 100 µM | 16.6 µM | CC1=C(C(=O)Nc2cccc([N+](=O)[O-])c2)C(c2ccc(O)cc2O)NC(NN2C(=O)/C(=C\c3ccccc3)SC2=S)=N1 (centres undefined)
24.3 µM | > 100 µM | 47.9 µM | 47.7 µM | CC1=C(C(=O)Nc2cccc([N+](=O)[O-])c2)C(c2ccc(O)cc2O)NC(NN)=N1 (centres undefined)
28.9 µM | 0.4 µM | 99.3 µM | > 100 µM | CC1=C(C(=O)Nc2cccc([N+](=O)[O-])c2)C(c2ccc(O)cc2O)NC(NN2C(=O)/C(=C\c3ccco3)SC2=S)=N1 (centres undefined)
19.1 µM | 22.9 µM | > 100 µM | 38.2 µM | CC1=C(C(=O)Nc2cccc([N+](=O)[O-])c2)C(c2ccc(O)cc2O)NC(N/N=C/c2cccs2)=N1 (centres undefined)
28.9 µM | 0.9 µM | > 100 µM | 10.9 µM | Cc1nc(S(=O)(=O)Cc2ccccc2)nc(-c2ccc(O)cc2O)c1C(=O)Nc1cccc([N+](=O)[O-])c1
2.91 µM | 3.8 µM | > 100 µM | 8.89 µM | CC1=C(C(=O)Nc2cccc([N+](=O)[O-])c2)C(c2ccc(O)cc2O)NC(N/N=C/c2ccco2)=N1 (centres undefined)
31.9 µM | 44.9 µM | 60.9 µM | 28.2 µM | CC1=C(C(=O)Nc2ccc(C)cc2)C(c2ccc(O)cc2O)NC(Nc2ccc([N+](=O)[O-])cc2Cl)=N1 (centres undefined)
35.6 µM | 46.8 µM | > 100 µM | > 100 µM | CC1=C(C(=O)Nc2cccc([N+](=O)[O-])c2)C(c2ccc(O)cc2O)NC(NCc2ccccc2)=N1 (centres undefined)
3.94 µM | 8.1 µM | > 100 µM | 10.9 µM | CC1=C(C(=O)Nc2cccc([N+](=O)[O-])c2)C(c2ccc(O)cc2O)NC(Nc2ccc([N+](=O)[O-])cc2Cl)=N1 (centres undefined)
32 µM | 48.3 µM | > 100 µM | 23.4 µM | Cc1ccc(NC(=O)c2c(C)nc(S(=O)(=O)Cc3ccccc3)nc2-c2ccc(O)cc2O)cc1
20.8 µM | 25.4 µM | 93.5 µM | 14.5 µM | CC1=C(C(=O)Nc2ccc(C)cc2)C(c2ccc(O)cc2O)NC(SCc2ccccc2)=N1 (centres undefined)
> 100 µM | 24.6 µM | 55.6 µM | 29 µM | CC1=C(C(=O)Nc2cccc([N+](=O)[O-])c2)C(c2ccc(O)cc2O)NC(SCc2ccccc2)=N1 (centres undefined)
15.8 µM | 10.3 µM | > 100 µM | > 100 µM | CC1=NN(C2=NC(C)=C(C(=O)Nc3cccc([N+](=O)[O-])c3)C(c3ccc(O)cc3O)N2)C(=O)/C1=C/c1ccco1 (centres undefined)
37.1 µM | 3.1 µM | > 100 µM | 26.5 µM | CC1=NN(C2=NC(C)=C(C(=O)Nc3cccc([N+](=O)[O-])c3)C(c3ccc(O)cc3O)N2)C(=O)/C1=C/c1cccs1 (centres undefined)
42.7 µM | > 100 µM | 23.5 µM | 66.7 µM | CC1=C(C(=O)Nc2ccc(C)cc2)C(c2ccc(O)cc2O)NC(NCc2ccccc2)=N1 (centres undefined)
0.18 µM |  |  | 0.13 µM | COc1cccc2c1C(=O)c1c(O)c3c(c(O)c1C2=O)C[C@@](O)(C(=O)CO)C[C@@H]3O[C@H]1C[C@H](N)[C@H](O)[C@H](C)O1 [DOXORUBICIN]
 | 0.5 µM |  |  | CC[C@H](CO)Nc1nc(NCc2ccccc2)c2c(n1)N(C(C)C)CN2 [RESCOVITINE]
